Values joined by “and” are separate entries in the source; they are usually repeats but may differ in a detail not shown here. Equal values may be shown once.
Assays:
Mus musculus [1] = organism: Mus musculus; assay: Antitumor activity in CD-1 female mouse skin Papilloma assay; format: functional
Summary of the method: (§1)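 CD-1 female mice. Initiation with DMBA (0.2 μmol in 0.2 mL acetone) on shaved dorsal skin. Promotion began 14 days later with TPA (10 nmol in acetone) twice weekly. Retinoid applied topically in 0.2 mL acetone to the same area. Dose-response used 137.7/135.7, 45.9, 15.3 or 5.1 nmol. Papillomas counted per mouse at day 83–89 after promotion start. Tumor-free mice also recorded. ED50 derived from the dose-response.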

Mus musculus [2] = organism: Mus musculus; assay: Antitumor activity in CD-1 female mouse skin Papilloma assay at 15.3 nmol dose; format: functional; summary of the method: as §1
[3] = molecular target: T1, Retinoic acid receptor alpha (Mus musculus) (UniProt P11416); assay: Inhibition of [3H]-retinoic acid binding to murine retinoic acid receptor RAR alpha; parameters: concentration or dose not given beside the values; settings: concentration not given here
T1 sequence (whole entry): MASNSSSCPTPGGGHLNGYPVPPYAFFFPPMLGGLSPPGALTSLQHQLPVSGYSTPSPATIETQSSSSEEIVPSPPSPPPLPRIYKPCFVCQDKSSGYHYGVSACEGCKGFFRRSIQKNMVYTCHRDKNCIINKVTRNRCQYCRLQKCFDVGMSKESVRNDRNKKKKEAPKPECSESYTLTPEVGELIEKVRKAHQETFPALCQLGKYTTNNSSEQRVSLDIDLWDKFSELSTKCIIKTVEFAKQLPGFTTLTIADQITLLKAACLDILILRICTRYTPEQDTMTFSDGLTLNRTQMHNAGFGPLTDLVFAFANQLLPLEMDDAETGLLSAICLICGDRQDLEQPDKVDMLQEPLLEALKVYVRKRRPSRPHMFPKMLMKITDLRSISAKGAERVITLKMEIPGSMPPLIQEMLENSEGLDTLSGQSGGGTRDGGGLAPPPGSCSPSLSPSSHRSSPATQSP
Summary of the method: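 RARα binding: inhibition of tritiated retinoic acid binding by a 200-fold molar excess of unlabeled retinoid, expressed as percent inhibition.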

Mus musculus [4] = organism: Mus musculus; assay: Antitumor activity in CD-1 female mouse skin Papilloma assay at 45.9 nmol dose; format: functional; summary of the method: as §1
Mus musculus [5] = organism: Mus musculus; assay: Antitumor activity in CD-1 female mouse skin Papilloma assay at 5.1 nmol dose; format: functional; summary of the method: as §1
Mus musculus [6] = organism: Mus musculus; assay: Antitumor activity in CD-1 female mouse skin Papilloma assay at 135.7 nmol dose; format: functional; summary of the method: as §1

Compound | ED50 (Mus musculus [1]) [nmol] | inhibition [3] [%] | other results
CC(/C=C/C=C(\C)COc1c(Cl)cc(F)cc1Cl)=C\C(=O)O | > 100 |  | 
CCOC(=O)/C=C(C)/C=C/C=C(C)/C=C/c1c(C)cc(OC)c(C)c1C [ETRETINATE] | 7.2 |  | 
CC1=C(/C=C/C(C)=C/C=C/C(C)=C/C(=O)O)C(C)(C)CCC1 [TRETINOIN] | 5.2 |  | Control (Mus musculus [2]): 8%
CC(/C=C/C=C(\C)C(=O)Nc1c(C)cc(C)cc1C)=C\C(=O)O | > 100 |  | 
CC(/C=C/C=C(\C)COc1ccc(C(C)(C)C)cc1C(C)(C)C)=C\C(=O)O | > 45.9 | 5 | 
CC(/C=C/C=C(\C)COc1ccc(F)cc1C)=C\C(=O)O | 45.9 | 0 | 
COc1ccc(OC/C(C)=C/C=C/C(C)=C/C(=O)O)c(C(C)(C)C)c1 | > 100 | 25 | 
CC(/C=C/C=C(\C)C(=O)Nc1ccc(C(C)(C)C)cc1C(C)(C)C)=C\C(=O)O | > 100 | 0 | 
COC(=O)/C=C(C)/C=C/C=C(\C)C(=O)Nc1ccc(C(C)(C)C)cc1C(C)(C)C | > 100 |  | 
CC(/C=C/C=C(\C)COc1c(C)cc(C)cc1C)=C\C(=O)O | 60 | 30 | 
COc1cc(NC(=O)/C(C)=C/C=C/C(C)=C/C(=O)O)cc(OC)c1 | > 45.9 |  | 
CC(/C=C/C=C(\C)COc1cc(C)cc(C)c1C)=C\C(=O)O | 27 | 30 | Control (Mus musculus [4]): 36%; No. of tumors/mouse (Mus musculus [4]): 15 and 5; Control (Mus musculus [5]): 89%; No. of tumors/mouse (Mus musculus [5]): 29 and 12.4; Control (Mus musculus [2]): 66%; No. of tumors/mouse (Mus musculus [2]): 22 and 9.2; Control (Mus musculus [6]): 10%
CC(/C=C/C=C(\C)C(=O)Nc1c(C)cc(C(C)(C)C)cc1C(C)(C)C)=C\C(=O)O |  | 15 | 

Reference: ChEMBL document CHEMBL1145036, “Inhibition of papilloma formation by analogues of 7,8-dihydroretinoic acid” (2003)
